# From ChEMBL document CHEMBL5357066, “Development of Novel Membrane Disrupting Lipoguanidine Compounds Sensitizing Gram-Negative Bacteria to Antibiotics” (ACS Med Chem Lett, 2024)
# Experiments:
# [1] = system: Staphylococcus aureus; assay: Antibacterial activity against methicillin sensitive Staphylococcus aureus ATCC 9144 assessed as bacterial growth inhibition incubated for overnight by microbroth dilution method; assay type: functional
# Procedure, shortened: (§1)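 Microbroth dilution in Tryptic Soy Broth. DMSO stocks were diluted in TSB as 2-fold series. Overnight TSB cultures were back-diluted to OD 0.01 and mixed 1:1 with compound. Incubation was overnight at 37 °C. MIC is the lowest concentration with no visible growth (<0.1 OD600). DMSO at equivalent concentrations was checked.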
# [2] = system: Pseudomonas aeruginosa; assay: Synergistic antibacterial activity against Pseudomonas aeruginosa NCTC 13437 assessed as fold change in rifampicin MIC at <=0.25 times MIC incubated for overnight by microbroth dilution checkerboard assay relative to rifampicin alone; assay type: functional
# Procedure, shortened: (§2)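 Checkerboard microdilution in Tryptic Soy Broth, run like the MIC assay. Overnight TSB cultures were back-diluted to OD 0.01 and added 1:1 to the combined two-fold series of both agents, then incubated overnight at 37 °C. Growth/no-growth was called at <0.1 OD600. MICs alone were read on the same plates. FIC index came from the most synergistic well; three independent repeats, mean ± SD.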
# [3] = system: Acinetobacter baumannii; assay: Synergistic antibacterial activity against Acinetobacter baumannii AYE assessed as fold change in rifampicin MIC at <=0.25 times MIC incubated for overnight by microbroth dilution checkerboard assay relative to rifampicin alone; assay type: functional
# Procedure, shortened: (§3)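 Checkerboard microdilution under MIC conditions (TSB, overnight, 37 °C). Two-fold series of each agent were combined on one plate before bacteria were added, and single-agent MICs were measured on the same plate. FIC = sum of combination MIC/alone MIC for each agent, taken from the most synergistic well. Three independent repeats, mean ± SD. ≤0.5 was taken as strong synergy and 0.5–<1 as weak.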
# [4] = system: Acinetobacter baumannii; assay: Antibacterial activity against Acinetobacter baumannii AYE assessed as bacterial growth inhibition incubated for overnight by microbroth dilution method; assay type: functional
# Procedure, shortened: (§4)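 Broth microdilution in Tryptic Soy Broth. DMSO stocks were diluted in TSB as 2-fold series. Overnight TSB cultures were back-diluted to OD 0.01 and mixed 1:1 with compound. Incubation was overnight at 37 °C. MIC was the lowest concentration without visible growth (<0.1 OD600). DMSO vehicle was checked at equivalent concentrations.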
# [5] = system: Escherichia coli; assay: Antibacterial activity against Escherichia coli NCTC 12923 assessed as bacterial growth inhibition incubated for overnight by microbroth dilution method; assay type: functional; procedure, shortened: as §4
# [6] = system: Pseudomonas aeruginosa; assay: Antibacterial activity against Pseudomonas aeruginosa PAO1 assessed as bacterial growth inhibition incubated for overnight by microbroth dilution method; assay type: functional; procedure, shortened: as §4
# [7] = system: Pseudomonas aeruginosa; assay: Synergistic antibacterial activity against Pseudomonas aeruginosa NCTC 13437 assessed as rifampicin MIC at <=0.25 times MIC incubated for overnight by microbroth dilution checkerboard assay; assay type: functional; procedure, shortened: as §2
# [8] = system: Staphylococcus aureus; assay: Antibacterial activity against methicillin resistant Staphylococcus aureus NCTC 13616 assessed as bacterial growth inhibition incubated for overnight by microbroth dilution method; assay type: functional; procedure, shortened: as §1
# [9] = system: Klebsiella pneumoniae; assay: Antibacterial activity against Klebsiella pneumoniae M6 assessed as bacterial growth inhibition incubated for overnight by microbroth dilution method
# [10] = system: Enterococcus faecalis; assay: Antibacterial activity against vancomycin sensitive Enterococcus faecalis NCTC 775 assessed as bacterial growth inhibition incubated for overnight by microbroth dilution method
# [11] = system: Staphylococcus aureus; assay: Antibacterial activity against methicillin resistant Staphylococcus aureus USA 300 assessed as bacterial growth inhibition incubated for overnight by microbroth dilution method; assay type: functional; procedure, shortened: as §1
# [12] = system: Acinetobacter baumannii; assay: Antibacterial activity against Acinetobacter baumannii ATCC 17978 assessed as bacterial growth inhibition incubated for overnight by microbroth dilution method; assay type: functional; procedure, shortened: as §4
# [13] = system: Klebsiella pneumoniae; assay: Synergistic antibacterial activity against Klebsiella pneumoniae NCTC 13368 assessed as rifampicin MIC at <=0.25 times MIC incubated for overnight by microbroth dilution checkerboard assay; assay type: functional; procedure, shortened: as §3
# [14] = system: Escherichia coli; assay: Synergistic antibacterial activity against Escherichia coli NCTC 12923 assessed as fold change in rifampicin MIC at <=0.25 times MIC incubated for overnight by microbroth dilution checkerboard assay relative to rifampicin alone; assay type: functional; procedure, shortened: as §3
# [15] = system: Klebsiella pneumoniae; assay: Antibacterial activity against ESBL Klebsiella pneumoniae NCTC 13368 assessed as bacterial growth inhibition incubated for overnight by microbroth dilution method
# [16] = system: Pseudomonas aeruginosa; assay: Synergistic antibacterial activity against Pseudomonas aeruginosa PAO1 assessed as fold change in rifampicin MIC at <=0.25 times MIC incubated for overnight by microbroth dilution checkerboard assay relative to rifampicin alone; assay type: functional; procedure, shortened: as §2
# [17] = system: Klebsiella pneumoniae; assay: Synergistic antibacterial activity against […] Klebsiella pneumoniae M6 assessed as rifampicin MIC at <=0.25 times MIC incubated for overnight by microbroth dilution checkerboard assay; assay type: functional
# Procedure, shortened: (§5)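 Checkerboard run under the MIC conditions (TSB, overnight, 37 °C). Antibiotic and lipoguanidine 2-fold series were combined on one plate before bacteria were added. Growth/no-growth was scored as for the MIC (<0.1 OD600). Single-agent MICs were measured on the same plates. Three independent repeats were done.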
# [18] = system: Pseudomonas aeruginosa; assay: Antibacterial activity against Pseudomonas aeruginosa NCTC 13437 assessed as bacterial growth inhibition incubated for overnight by microbroth dilution method; assay type: functional; procedure, shortened: as §4
# [19] = system: Acinetobacter baumannii; assay: Synergistic antibacterial activity against Acinetobacter baumannii ATCC 17978 assessed as rifampicin MIC at <=0.25 times MIC incubated for overnight by microbroth dilution checkerboard assay; assay type: functional; procedure, shortened: as §3
# [20] = system: Pseudomonas aeruginosa; assay: Synergistic antibacterial activity against Pseudomonas aeruginosa PAO1 assessed as rifampicin MIC at <=0.25 times MIC incubated for overnight by microbroth dilution checkerboard assay; assay type: functional; procedure, shortened: as §2
# [21] = system: Escherichia coli; assay: Synergistic antibacterial activity against Escherichia coli NCTC 12923 assessed as rifampicin MIC at <=0.25 times MIC incubated for overnight by microbroth dilution checkerboard assay; assay type: functional; procedure, shortened: as §3
# [22] = system: Acinetobacter baumannii; assay: Synergistic antibacterial activity against Acinetobacter baumannii AYE assessed as rifampicin MIC at <=0.25 times MIC incubated for overnight by microbroth dilution checkerboard assay; assay type: functional; procedure, shortened: as §3
# [23] = system: Staphylococcus aureus; assay: Antibacterial activity against methicillin sensitive Staphylococcus aureus 1199B assessed as bacterial growth inhibition incubated for overnight by microbroth dilution method; assay type: functional; procedure, shortened: as §1
# [24] = system: Enterococcus faecium; assay: Antibacterial activity against vancomycin resistant Enterococcus faecium NCTC 12204 assessed as bacterial growth inhibition incubated for overnight by microbroth dilution method; assay type: functional; procedure, shortened: as §1
# [25] = system: Klebsiella pneumoniae; assay: Synergistic antibacterial activity against Klebsiella pneumoniae NCTC 13368 assessed as fold change in rifampicin MIC at <=0.25 times MIC incubated for overnight by microbroth dilution checkerboard assay relative to rifampicin alone; assay type: functional; procedure, shortened: as §5
# [26] = system: Acinetobacter baumannii; assay: Synergistic antibacterial activity against Acinetobacter baumannii ATCC 17978 assessed as fold change in rifampicin MIC at <=0.25 times MIC incubated for overnight by microbroth dilution checkerboard assay relative to rifampicin alone; assay type: functional; procedure, shortened: as §3
# [27] = system: Enterococcus faecalis; assay: Antibacterial activity against vancomycin resistant Enterococcus faecalis NCTC 12201 assessed as bacterial growth inhibition incubated for overnight by microbroth dilution method; assay type: functional; procedure, shortened: as §1
# [28] = system: Pseudomonas aeruginosa; assay: Synergistic antibacterial activity against Pseudomonas aeruginosa PAO1 assessed as fold change in novobiocin MIC at <=0.25 times MIC incubated for overnight by microbroth dilution checkerboard assay relative to novobiocin alone; assay type: functional; procedure, shortened: as §2
# [29] = system: Klebsiella pneumoniae; assay: Synergistic antibacterial activity against […] Klebsiella pneumoniae NCTC 13368 assessed as novobiocin MIC at <=0.25 times MIC incubated for overnight by microbroth dilution checkerboard assay; assay type: functional; procedure, shortened: as §5
Compound,MIC [1] [µg/mL],fold change (FC) [2],fold change (FC) [3],MIC [4] [µg/mL],MIC [5] [µg/mL],MIC [6] [µg/mL],MIC [7] [µg/mL],MIC [8] [µg/mL],MIC [9] [µg/mL],MIC [10] [µg/mL],MIC [11] [µg/mL],MIC [12] [µg/mL],MIC [13] [µg/mL],fold change (FC) [14],MIC [15] [µg/mL],fold change (FC) [16],MIC [17] [µg/mL],MIC [18] [µg/mL],MIC [19] [µg/mL],MIC [20] [µg/mL],further results
CCCCCCCCCCCCNC(=N)NCCCCN,2,>=4,>=4,> 128,16,> 128,≤ 0.125,4,> 128,8,4,128,0.25,>=4,> 128,>=4,≤ 0.125,64,≤ 0.125,≤ 0.125,MIC [21]: ≤ 0.125 µg/mL; MIC [22]: ≤ 0.125 µg/mL; MIC [23]: 4 µg/mL; MIC [24]: 16 µg/mL; fold change (FC) [25]: >=4; fold change (FC) [26]: >=4; MIC [27]: 16 µg/mL
CC/C=C\C/C=C\C/C=C\CCCCCCCCNC(=N)NCCCCN,8,0,>=4,128,32,> 128,16,8,128,8,4,128,≤ 0.125,>=4,> 128,0,≤ 0.125,> 128,≤ 0.125,16,fold change (FC) [28]: 0; MIC [29]: > 128 µg/mL; MIC [21]: 1 µg/mL; MIC [22]: ≤ 0.125 µg/mL; MIC [23]: 8 µg/mL; MIC [24]: 8 µg/mL; fold change (FC) [25]: >=4; fold change (FC) [26]: >=4; MIC [27]: 8 µg/mL
CCCCCCCC/C=C\CCCCCCCCNC(=N)NCCCCN,4,0,>=4,16,8,128,16,4,8,4,2,8,≤ 0.125,0,128,0,16,> 128,≤ 0.125,16,fold change (FC) [28]: 0; MIC [29]: > 128 µg/mL; MIC [21]: 8 µg/mL; MIC [22]: ≤ 0.125 µg/mL; MIC [23]: 4 µg/mL; MIC [24]: 4 µg/mL; fold change (FC) [25]: >=4; fold change (FC) [26]: >=4; MIC [27]: 4 µg/mL
CCCCC/C=C\C/C=C\CCCCCCCCNC(=N)NCCCCN,8,0,>=4,8,4,16,16,16,8,32,8,8,16,0,16,0,4,> 64,0.5,16,fold change (FC) [28]: 0; MIC [29]: > 128 µg/mL; MIC [21]: 8 µg/mL; MIC [22]: 0.25 µg/mL; MIC [23]: 16 µg/mL; MIC [24]: 16 µg/mL; fold change (FC) [25]: 0; fold change (FC) [26]: >=4; MIC [27]: 16 µg/mL
CCCCCCCCCCNC(=N)NCCCCN,16,>=4,>=4,> 128,128,> 128,≤ 0.125,32,> 128,128,32,> 128,0.25,>=4,> 128,>=4,≤ 0.125,> 128,≤ 0.125,≤ 0.125,fold change (FC) [28]: >=4; MIC [29]: 16 µg/mL; MIC [21]: ≤ 0.125 µg/mL; MIC [22]: ≤ 0.125 µg/mL; MIC [23]: 32 µg/mL; MIC [24]: > 128 µg/mL; fold change (FC) [25]: >=4; fold change (FC) [26]: >=4; MIC [27]: > 128 µg/mL
CCCCCCCC/C=C\CCCCCCCCNC(=N)NCCCCNC(=N)N,4,0,>=4,32,8,128,16,2,16,2,2,8,≤ 0.125,0,128,0,2,> 128,≤ 0.125,16,fold change (FC) [28]: 0; MIC [29]: > 128 µg/mL; MIC [21]: 8 µg/mL; MIC [22]: ≤ 0.125 µg/mL; MIC [23]: 2 µg/mL; MIC [24]: 2 µg/mL; fold change (FC) [25]: >=4; fold change (FC) [26]: >=4; MIC [27]: 2 µg/mL
